Experimental findings from ChEMBL document CHEMBL4732230, “Design, synthesis, and biological evaluation of 4-benzoylamino-1H-pyrazole-3-carboxamide derivatives as potent CDK2 inhibitors” (Eur J Med Chem, 2021) are described below.

The target in test [1] is Cyclin-dependent kinase 2 (Homo sapiens) (UniProt P24941). Nature of the test: Inhibition of CDK2 in human MV4-11 cells assessed as reduction in Rb phosphorylation at Ser807/811 at 0.375 to 6 uM by immunoblot analysis. In kind it is cell-based. Particulars: dose 0.375-6 µM, time lower […], time upper 48.0 hrs, TDE = time-dependent effect. The procedure, abridged:
(§1)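 MV4-11 cells treated with compound for 24 h or 48 h. Lysates were separated on 8% or 10% SDS-PAGE and transferred to nitrocellulose. Membranes were immunoblotted for phospho-Rb Ser780, phospho-Rb Ser807/811 and total Rb, with β-actin as loading control. Detection used HRP secondary at 1:10,000 and ECL.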

Test [2] relates to A2058. Nature of the test: Induction of cell cycle arrest in human A2058 cells assessed as accumulation at G1 phase at 0.2 uM after 24 hrs by propidium iodide/RNase staining based flow cytometric analysis (reference value: 48.05 %). The test is classed as functional.
The subject of test [3] is A2058. Nature of the test: Induction of cell cycle arrest in human A2058 cells assessed as accumulation at G2 phase at 0.4 uM after 24 hrs by propidium iodide/RNase staining based flow cytometric analysis (reference value: 21.19 %). The test is classed as functional.
In the next test the test system is MRC5. Nature of the test: Cytotoxicity against human MRC5 cells assessed as reduction in cell viability measured after 96 hrs by Celltiter-Glo luminescent assay. The test is classed as cell-based. As to conditions: MRC5, 96 h. The procedure, abridged:
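Cells in DMEM (A2058, MRC5) or RPMI 1640 (MV4-11), each with 10% fetal bovine serum and 1% penicillin/streptomycin. Cells were plated in 96-well plates and exposed to serially concentrated compound for 96 h, with DMSO as control. Viability was read by CellTiter-Glo luminescence and IC50 derived.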

For test [4], the system named is A2058. In words: Induction of apoptosis in human A2058 cells assessed as late apoptotic cells at 1 uM measured after 48 hrs by Annexin V-FITC/propidium iodide staining based flow cytometry (reference value: 1.85 %). The test is classed as functional.
The subject of test [5] is A2058. In words: Induction of apoptosis in human A2058 cells assessed as viable cells at 1 uM measured after 48 hrs by Annexin V-FITC/propidium iodide staining based flow cytometry (reference value: 94.6 %). Particulars: read-out: Activity. In kind it is functional.
In test [6] the target is Cyclin-dependent kinase 2 (Homo sapiens) (UniProt P24941). Nature of the test: Inhibition of CDK2 in human MV4-11 cells assessed as reduction in Rb phosphorylation at Ser780 after 24 to 48 hrs by immunoblot analysis. The test is classed as cell-based. Particulars: dose 0.375-6 µM, time lower […], time upper 48.0 hrs. The procedure, abridged:
as §1

For another test, the target named is CDK12/Cyclin K (Homo sapiens, UniProt Q9NYV4). In words: Inhibition of CDK12/cyclin K (unknown origin) using FAM-labeled peptide and ATP as substrate preincubated for 10 mins followed by substrate addition by mobility shift assay. In kind it is protein-complex assay. The procedure, abridged: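 Mobility shift assay in 50 mM HEPES pH 7.5 with 0.0015% Brij-35. Kinase was added to serially diluted compound in 10% DMSO and held 10 min at room temperature. FAM-labeled peptide and ATP were then added and the mixture incubated at 28 °C for the specified time. Reactions were stopped with EDTA-containing buffer.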
Sequence of CDK12/Cyclin K (O75909 whole entry): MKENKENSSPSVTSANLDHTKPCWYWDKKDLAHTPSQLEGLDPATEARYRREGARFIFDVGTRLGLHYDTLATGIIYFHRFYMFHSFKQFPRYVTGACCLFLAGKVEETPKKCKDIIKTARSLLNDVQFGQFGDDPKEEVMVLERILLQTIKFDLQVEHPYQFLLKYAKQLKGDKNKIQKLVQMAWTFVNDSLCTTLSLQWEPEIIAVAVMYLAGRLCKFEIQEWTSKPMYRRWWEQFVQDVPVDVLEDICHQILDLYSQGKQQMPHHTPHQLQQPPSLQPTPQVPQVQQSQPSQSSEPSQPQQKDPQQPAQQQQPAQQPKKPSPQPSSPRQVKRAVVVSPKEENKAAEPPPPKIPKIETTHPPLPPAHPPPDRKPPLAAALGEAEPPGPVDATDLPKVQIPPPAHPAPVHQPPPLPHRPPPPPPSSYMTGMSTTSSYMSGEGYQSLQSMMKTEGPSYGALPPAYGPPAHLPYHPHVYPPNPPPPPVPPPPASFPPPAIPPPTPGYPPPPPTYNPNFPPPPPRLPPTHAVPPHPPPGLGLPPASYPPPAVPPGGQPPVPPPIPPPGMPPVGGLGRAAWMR
Sequence of CDK12/Cyclin K (Q9NYV4 whole entry): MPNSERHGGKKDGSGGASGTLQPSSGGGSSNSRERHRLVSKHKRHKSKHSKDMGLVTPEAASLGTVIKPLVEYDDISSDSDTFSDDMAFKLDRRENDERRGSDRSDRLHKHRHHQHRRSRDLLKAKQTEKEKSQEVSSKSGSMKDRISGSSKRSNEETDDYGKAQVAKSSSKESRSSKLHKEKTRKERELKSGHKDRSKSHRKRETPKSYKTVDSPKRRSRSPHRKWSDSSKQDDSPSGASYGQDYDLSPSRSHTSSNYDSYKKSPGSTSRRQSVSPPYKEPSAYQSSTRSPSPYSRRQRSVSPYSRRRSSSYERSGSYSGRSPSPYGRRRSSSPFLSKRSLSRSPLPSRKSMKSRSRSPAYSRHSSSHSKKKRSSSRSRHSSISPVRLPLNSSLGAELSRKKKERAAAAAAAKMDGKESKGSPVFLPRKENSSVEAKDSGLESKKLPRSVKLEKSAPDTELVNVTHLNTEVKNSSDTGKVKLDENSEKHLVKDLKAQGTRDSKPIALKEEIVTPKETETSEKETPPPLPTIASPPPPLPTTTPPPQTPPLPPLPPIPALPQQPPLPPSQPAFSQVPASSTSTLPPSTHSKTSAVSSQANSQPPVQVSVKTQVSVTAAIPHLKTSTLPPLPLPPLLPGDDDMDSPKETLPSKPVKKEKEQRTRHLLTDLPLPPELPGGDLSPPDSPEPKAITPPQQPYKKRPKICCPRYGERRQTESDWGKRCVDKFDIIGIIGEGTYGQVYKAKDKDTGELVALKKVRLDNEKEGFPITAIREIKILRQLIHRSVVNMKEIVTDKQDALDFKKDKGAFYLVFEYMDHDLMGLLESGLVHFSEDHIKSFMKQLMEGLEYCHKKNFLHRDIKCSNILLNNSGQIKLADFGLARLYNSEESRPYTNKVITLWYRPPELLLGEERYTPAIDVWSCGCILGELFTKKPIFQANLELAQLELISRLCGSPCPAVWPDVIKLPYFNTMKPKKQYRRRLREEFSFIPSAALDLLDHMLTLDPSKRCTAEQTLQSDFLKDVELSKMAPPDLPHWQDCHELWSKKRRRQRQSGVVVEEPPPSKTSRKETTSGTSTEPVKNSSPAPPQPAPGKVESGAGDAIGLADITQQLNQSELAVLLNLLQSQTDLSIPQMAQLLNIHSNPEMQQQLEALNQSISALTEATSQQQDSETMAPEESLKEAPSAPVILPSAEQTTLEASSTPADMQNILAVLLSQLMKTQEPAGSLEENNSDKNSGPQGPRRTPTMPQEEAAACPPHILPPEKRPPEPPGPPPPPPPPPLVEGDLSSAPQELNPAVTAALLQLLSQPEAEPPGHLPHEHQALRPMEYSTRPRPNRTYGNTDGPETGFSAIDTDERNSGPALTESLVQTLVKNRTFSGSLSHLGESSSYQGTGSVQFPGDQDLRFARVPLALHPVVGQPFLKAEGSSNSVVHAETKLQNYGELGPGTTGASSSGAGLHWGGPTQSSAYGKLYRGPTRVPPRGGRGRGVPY

The target in another test is CDK4/Cyclin D3 (Homo sapiens, UniProt P11802). In words: Inhibition of CDK4/cyclin D3 (unknown origin) using FAM-labeled peptide and ATP as substrate preincubated for 10 mins followed by substrate addition by mobility shift assay. The test is classed as protein-complex assay.
Sequence of CDK4/Cyclin D3 (P11802 whole entry): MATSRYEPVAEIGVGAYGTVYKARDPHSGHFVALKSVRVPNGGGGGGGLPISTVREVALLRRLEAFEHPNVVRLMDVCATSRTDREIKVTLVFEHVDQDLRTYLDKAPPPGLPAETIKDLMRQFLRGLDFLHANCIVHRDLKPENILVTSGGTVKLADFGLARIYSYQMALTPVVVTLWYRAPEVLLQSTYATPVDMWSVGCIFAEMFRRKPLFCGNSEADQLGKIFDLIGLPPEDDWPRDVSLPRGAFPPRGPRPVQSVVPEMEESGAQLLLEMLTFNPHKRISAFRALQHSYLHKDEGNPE
Sequence of CDK4/Cyclin D3 (P30281 whole entry, further chain): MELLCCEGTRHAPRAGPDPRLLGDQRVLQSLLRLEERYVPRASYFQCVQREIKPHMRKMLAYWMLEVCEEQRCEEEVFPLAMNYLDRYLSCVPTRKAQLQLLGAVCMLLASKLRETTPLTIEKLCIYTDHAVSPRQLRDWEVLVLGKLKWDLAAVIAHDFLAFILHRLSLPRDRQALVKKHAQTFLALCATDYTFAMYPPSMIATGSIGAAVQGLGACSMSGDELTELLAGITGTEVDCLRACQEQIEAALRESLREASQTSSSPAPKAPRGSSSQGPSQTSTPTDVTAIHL
The test system of test [7] is A2058. Nature of the test: Induction of apoptosis in human A2058 cells assessed as early apoptotic cells at 0.4 uM measured after 48 hrs by Annexin V-FITC/propidium iodide staining based flow cytometry (reference value: 3.13 %). The test is classed as functional.
For test [8], the target named is Cyclin-dependent kinase 2 (Homo sapiens) (UniProt P24941). Nature of the test: Inhibition of CDK2 in human MV4-11 cells assessed as downregulation of Mcl-1 expression at 0.1875 to 3 uM after 24 hrs by immunoblot analysis. As to conditions: dose 0.1875-3 µM. The test is classed as cell-based. An outline of the steps:
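MV4-11 cells exposed to compound for 24 h. Lysates were resolved by 8% or 10% SDS-PAGE and blotted to nitrocellulose. Blots were probed with anti-Mcl-1 overnight at 4 °C, then HRP secondary at 1:10,000. Bands were developed by ECL, with GAPDH as loading control.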

For another test, the target named is CDK2/Cyclin A2 (Homo sapiens, UniProt P24941). In words: Inhibition of CDK2/cyclin A2 (unknown origin) using FAM-labeled peptide and ATP as substrate preincubated for 10 mins followed by substrate addition by mobility shift assay. In kind it is protein-complex assay.
Test [9] deals with A2058. In words: Induction of cell cycle arrest in human A2058 cells assessed as accumulation at G2 phase at 0.2 uM after 24 hrs by propidium iodide/RNase staining based flow cytometric analysis (reference value: 21.19 %). In kind it is functional.

Activity calls are given as the source filed them. No cut-off for these calls is given here. Where only a bound is given, the exact number is not on record here.

As for `NC(=O)c1ccc(-c2ccc(F)c(C(=O)Nc3c[nH]nc3C(=O)Nc3ccc(F)cc3)c2F)cn1`, the inhibition result in [1] is “Tde”; in test [6], “Dose-dependent effect”. The Activity with A2058 [2] is on record as 36.89%; in the test on A2058 [3], 41.44%; in the test with A2058 [4], 28.6%; with A2058 [7], 21.7%; in the test on A2058 [9] it was 21.76%. The IC50 in the test with MRC5 was 54.8 µM; on CDK12/Cyclin K it was > 18 µM; at CDK4/Cyclin D3, 3.48 µM; at CDK2/Cyclin A2 it was 0.058 µM. In addition, the viability at 1 µM with A2058 [5] amounted to 23.7%. In [8], the inhibition entry was “Active”.
